{"data": "Results gathered from unrelated publications", "target": "Tyrosine-protein kinase Fyn (FYN, Homo sapiens, UniProt P06241)"}
{"SMILES": "CNC(=O)c1cc(Oc2ccc(NC(=O)Nc3ccc(Cl)c(C(F)(F)F)c3)cc2)ccn1", "assay": "enzyme activity, inhibitor", "setting": "0.3 µM", "endpoint": "inhibition", "result": "-22%"}
{"SMILES": "COc1cc(Nc2c(C#N)cnc3cc(OCCCN4CCN(C)CC4)c(OC)cc23)c(Cl)cc1Cl", "assay": "cell-free assay", "setting": "0.5 µM", "endpoint": "remaining signal", "result": "29.4%"}
{"SMILES": "CCN(CC)c1ccc(C2=NNC(=O)CC2C)cc1[N+](=O)[O-] (centres unmarked)", "assay": "enzyme activity, inhibitor", "setting": "10 µM", "endpoint": "remaining activity", "result": "110%"}
{"SMILES": "Cc1cc(NC(=O)c2cccc3cc(-c4cccc5[nH]nc(N)c45)ccc23)ccc1F", "assay": "enzyme activity, inhibitor", "setting": "0.1 µM", "endpoint": "activity vs control", "result": "88%"}
{"SMILES": "COc1cc2ncnc(Nc3ccc(Oc4ccccc4)cc3C)c2cc1OC", "assay": "enzyme activity, inhibitor", "setting": "1 µM", "endpoint": "inhibition", "result": "83%"}
{"SMILES": "CC(=O)Nc1c(C(C)=O)c(=O)n(C)c2nc(-c3ccc(Cl)cc3Cl)c(-c3ccc(Cl)cc3)cc12", "assay": "cell-free assay, competition with immobilised ligand", "setting": "1 µM", "endpoint": "remaining binding", "result": "100%"}
{"SMILES": "Cc1ccc(C(=O)NCc2ccsc2)cc1C#Cc1cn(C(C)C)c2ncnc(N)c12", "assay": "enzyme activity, inhibitor", "setting": "1 µM", "endpoint": "activity vs control", "result": "3%"}
{"SMILES": "CCCS(=O)(=O)Nc1ccc(F)c(C(=O)c2c[nH]c3ncc(-c4ccc(Cl)cc4)cc23)c1F", "assay": "enzyme activity, inhibitor", "setting": "1 µM", "endpoint": "inhibition", "result": "< 20%"}
{"SMILES": "CCOC(=O)c1cc2cc(-c3cc(C(=O)NCc4ccc(C(=O)O)cc4)nn3C)ccc2[nH]1", "assay": "cell-free assay, competition with immobilised ligand", "setting": "0.1 µM", "endpoint": "remaining binding", "result": "100%"}
{"SMILES": "Nc1ncnc2occ(-c3ccc(NC(=O)Nc4cc(C(F)(F)F)ccc4F)cc3)c12", "assay": "enzyme activity, inhibitor", "setting": "20 µM", "endpoint": "remaining activity", "result": "2.8%"}
{"SMILES": "CC(C)(C)c1nc2c(s1)c1nc(N)ncc1c1ccc(NS(=O)(=O)c3c(F)cccc3F)c(F)c12", "assay": "enzyme activity, inhibitor, radiometric", "setting": "1 µM", "endpoint": "remaining activity", "result": "97%"}
{"SMILES": "Cn1cnc(Br)c1C1=CN(c2ncnc3[nH]cnc23)CCS1", "assay": "enzyme activity, inhibitor, radiometric", "setting": "2 µM", "endpoint": "inhibition", "result": "44%"}
{"SMILES": "CCN(CC)CCNC(=O)c1c(C)[nH]c(/C=C2\\C(=O)Nc3ccc(F)cc32)c1C", "assay": "enzyme activity, inhibitor", "setting": "10 µM", "endpoint": "inhibition", "result": "89%"}
{"SMILES": "Cc1sc(C(=O)NC2COC2)cc1-n1cc(NC(=O)Nc2c(F)cccc2Cl)cn1", "assay": "enzyme activity, inhibitor", "setting": "10 µM", "endpoint": "remaining activity", "result": "99.8%"}
{"SMILES": "COc1cc(Cl)c(C(=O)N[C@@H](CN[C@H]2CC[C@@H](N)CC2)Cc2ccc(C#N)cc2)cc1-c1ccc(CN[C@H](C)c2ccc(C)cc2)o1", "assay": "enzyme activity, inhibitor", "setting": "1 µM", "endpoint": "remaining activity", "result": "104%"}
{"SMILES": "C[S+]([O-])c1ccc(-c2nc(-c3ccncc3)c(-c3ccc(F)cc3)[nH]2)cc1 (centres unmarked)", "assay": "cell-free assay", "setting": "0.5 µM", "endpoint": "remaining signal", "result": "89.8%"}
{"SMILES": "c1ccc(CNc2nc(N3CCOc4ccccc43)nc3c2CCCC3)cc1", "assay": "target engagement in cells, inhibitor, chemoproteomics", "setting": "20 mM", "endpoint": "inhibition", "result": "-18%"}
{"SMILES": "O=C(Nc1cnn(-c2csc(C(=O)NC3COC3)c2)c1)Nc1ccccc1Cl", "assay": "enzyme activity, inhibitor", "setting": "5 µM", "endpoint": "remaining activity", "result": "97.8%"}
{"SMILES": "Cc1cc(NC(=O)c2cccc(S(F)(F)(F)(F)F)c2)cc(-n2ccn3nc(-c4cccnc4)cc23)c1", "assay": "cell-free assay, competition with immobilised ligand", "setting": "1 µM", "endpoint": "remaining binding", "result": "81.3%"}
{"SMILES": "C#Cc1cccc(Nc2ncnc3cc(OCCOC)c(OCCOC)cc23)c1", "assay": "cell-free assay", "setting": "0.5 µM", "endpoint": "remaining signal", "result": "94.7%"}
{"SMILES": "c1nc2c(Nc3ccc4c(c3)OCCO4)nc(Nc3ccc4c(c3)OCCO4)nc2[nH]1", "assay": "enzyme activity, inhibitor", "setting": "10 µM", "endpoint": "activity vs control", "result": "8.7%"}
{"SMILES": "Cc1ccc(C(=O)Nc2ccc(CN3CCN(C)CC3)c(C(F)(F)F)c2)cc1C#Cc1cnc2cccnn12", "assay": "enzyme activity, inhibitor", "setting": "23.5 nM", "endpoint": "remaining activity", "result": "28%"}
{"SMILES": "O=c1nc(-c2ccccn2)sc2ccccc12", "assay": "binding, competition with immobilised ligand", "setting": "1 µM", "endpoint": "remaining binding", "result": "100%"}
{"SMILES": "O=c1cc(-c2cccc3c2Sc2ccccc2S3)oc(N2CCOCC2)c1", "assay": "enzyme activity, inhibitor", "setting": "0.5 µM", "endpoint": "remaining activity", "result": "88.6%"}
{"SMILES": "CNC(=O)Nc1ccc2c(c1)[C@@]1(CC2)OC(=O)N(CC(=O)N(Cc2ccc(F)cc2)[C@@H](C)C(F)(F)F)C1=O", "assay": "cell-free assay, competition with immobilised ligand", "setting": "1 µM", "endpoint": "remaining binding", "result": "79%"}
{"SMILES": "O=C1c2ccccc2-c2n[nH]c3cccc1c23", "assay": "enzyme activity, inhibitor", "setting": "0.5 µM", "endpoint": "activity vs control", "result": "93.2%"}
{"SMILES": "COc1ccc2cc(OCC3(C(=O)O)CN(C(=O)c4ccc(F)cc4)C3)ccc2c1", "assay": "cell-free assay, competition with immobilised ligand", "setting": "1 µM", "endpoint": "remaining binding", "result": "100%"}
{"SMILES": "CCN(CC)CCNC(=O)c1c(C)[nH]c(/C=C2\\C(=O)Nc3ccc(Cl)cc32)c1C", "assay": "enzyme activity, inhibitor", "setting": "0.5 µM", "endpoint": "remaining activity", "result": "28.4%"}
{"SMILES": "CN(C(=O)c1ccccc1)c1cc(N(C)c2ccc3c(c2)CCc2ccc(C(=O)NCCN4CCOCC4)cc2C3=O)ccc1F", "assay": "cell-free assay, competition with immobilised ligand", "setting": "1 µM", "endpoint": "remaining binding", "result": "61%"}
{"SMILES": "CCCCNc1ncc2c(-c3ccc(F)cc3)nn(C[C@H]3CC[C@H](N)CC3)c2n1", "assay": "target engagement in cells, inhibitor, chemoproteomics", "setting": "20 mM", "endpoint": "inhibition", "result": "> 96%"}
{"SMILES": "CCc1ccccc1C(=O)Nc1n[nH]c2c(C)c(F)c(C3C(C#N)=C(C)N(C)C(C)=C3C#N)cc12", "assay": "cell-free assay, competition with immobilised ligand", "setting": "1 µM", "endpoint": "remaining binding", "result": "100%"}
{"SMILES": "CNCc1ccc(-c2cc(-c3nc(-c4ccc(S(=O)(=O)C(C)C)cc4)cnc3N)on2)cc1", "assay": "enzyme activity, inhibitor", "setting": "2 µM", "endpoint": "inhibition", "result": "27%"}
